Legend:
[1] = species: Bos taurus; test: Effective concentration of compound for relaxation of bovine coronary artery; type: functional
[2] = test system: Canis familiaris; test: Percent change in coronary resistance produced by the compound on dogs by intravenous infusion rate of 500 ng/kg/min; type: functional, Canis lupus familiaris
In short: (§1)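 The compound was infused into a femoral vein at increasing concentrations, each dose level for 3 min. Mean peripheral blood pressure was taken in the femoral artery and heart rate by cardiotachometer. Total and coronary vascular resistance were calculated as blood pressure divided by the corresponding flow. Values are maximum changes as percent of resting values.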

[3] = test system: Canis familiaris; test: Percent change in cardiac out put produced by the compound on dogs by intravenous infusion rate of 500 ng/kg/min; type: functional, Canis lupus familiaris, Heart; in short: as §1
[4] = test system: Canis familiaris; test: Percent change in heart rate produced by the compound on dogs by intravenous infusion rate of 1000 ng/kg/min; type: functional, Canis lupus familiaris; in short: as §1
[5] = test system: Canis familiaris; test: Percent change in total peripheral resistance produced by the compound on dogs by intravenous infusion rate of 1000 ng/kg/min; type: functional, Canis lupus familiaris; in short: as §1
[6] = test system: Canis familiaris; test: Percent change in heart rate produced by the compound on dogs by intravenous infusion rate of 500 ng/kg/min; type: functional, Canis lupus familiaris; in short: as §1
[7] = biological target: Adenylate cyclase type 1 (Homo sapiens) (UniProt Q08828); test: Activation of human platelet adenylate cyclase at the concentration of 1 uMol; type: functional
In short: (§2)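 Adenylate cyclase in membranes prepared from human platelet-rich plasma, compound tested as Na salt. Activity is given as percent (mean ± SE) of measurable enzyme activity without drug, n = 8, with significance tested against the respective control. The method follows ref 17.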

[8] = test system: Canis familiaris; test: Percent change in total peripheral resistance produced by the compound on dogs by intravenous infusion rate of 5000 ng/kg/min; type: functional, Canis lupus familiaris; in short: as §1
[9] = test system: Canis familiaris; test: Percent change in heart rate produced by the compound on dogs by intravenous infusion rate of 5000 ng/kg/min; type: functional, Canis lupus familiaris; in short: as §1
[10] = test system: Canis familiaris; test: Percent change in coronary resistance produced by the compound on dogs by intravenous infusion rate of 1000 ng/kg/min; type: functional, Canis lupus familiaris; in short: as §1
[11] = biological target: Adenylate cyclase type 1 (Homo sapiens) (UniProt Q08828); test: Activation of human platelet adenylate cyclase at the concentration of 10 uMol; type: functional; in short: as §2
[12] = test system: Canis familiaris; test: Percent change in blood pressure produced by the compound on dogs by intravenous infusion rate of 5000 ng/kg/min; type: functional, Canis lupus familiaris; in short: as §1
[13] = test system: Canis familiaris; test: Percent change in coronary resistance produced by the compound on dogs by intravenous infusion rate of 5000 ng/kg/min; type: functional, Canis lupus familiaris; in short: as §1
[14] = test system: Canis familiaris; test: Percent change in cardiac out put produced by the compound on dogs by intravenous infusion rate of 1000 ng/kg/min; type: functional, Canis lupus familiaris, Heart; in short: as §1
[15] = test system: Canis familiaris; test: Percent change in cardiac out put produced by the compound on dogs by intravenous infusion rate of 5000 ng/kg/min; type: functional, Canis lupus familiaris, Heart; in short: as §1
[16] = test system: Canis familiaris; test: Percent change in total peripheral resistance produced by the compound on dogs by intravenous infusion rate of 500 ng/kg/min; type: functional, Canis lupus familiaris; in short: as §1
[17] = test system: Canis familiaris; test: Percent change in blood pressure produced by the compound on dogs by intravenous infusion rate of 1000 ng/kg/min; type: functional, Canis lupus familiaris; in short: as §1
[18] = test system: Canis familiaris; test: Percent change in blood pressure produced by the compound on dogs by intravenous infusion rate of 500 ng/kg/min; type: functional, Canis lupus familiaris; in short: as §1
[19] = test system: Canis familiaris; test: Percent change in blood pressure produced by the compound on dogs by intravenous infusion rate of 50 ng/kg/min; type: functional, Canis lupus familiaris; in short: as §1
[20] = test system: Canis familiaris; test: Percent change in cardiac out put produced by the compound on dogs by intravenous infusion rate of 50 ng/kg/min; type: functional, Canis lupus familiaris, Heart; in short: as §1
[21] = species: Homo sapiens; test: Inhibitory concentration of compound in human platelet rich plasma against 2 umol of ADP-induced aggregation; type: functional
[22] = test system: Canis familiaris; test: Percent change in coronary resistance produced by the compound on dogs by intravenous infusion rate of 50 ng/kg/min; type: functional, Canis lupus familiaris; in short: as §1
[23] = test system: Canis familiaris; test: Percent change in heart rate produced by the compound on dogs by intravenous infusion rate of 50 ng/kg/min; type: functional, Canis lupus familiaris; in short: as §1
[24] = test system: Canis familiaris; test: Percent change in total peripheral resistance produced by the compound on dogs by intravenous infusion rate of 50 ng/kg/min; type: functional, Canis lupus familiaris; in short: as §1

Sequence of Adenylate cyclase type 1 (Homo sapiens) (Q08828 whole entry, looked up, the tested form may be a part): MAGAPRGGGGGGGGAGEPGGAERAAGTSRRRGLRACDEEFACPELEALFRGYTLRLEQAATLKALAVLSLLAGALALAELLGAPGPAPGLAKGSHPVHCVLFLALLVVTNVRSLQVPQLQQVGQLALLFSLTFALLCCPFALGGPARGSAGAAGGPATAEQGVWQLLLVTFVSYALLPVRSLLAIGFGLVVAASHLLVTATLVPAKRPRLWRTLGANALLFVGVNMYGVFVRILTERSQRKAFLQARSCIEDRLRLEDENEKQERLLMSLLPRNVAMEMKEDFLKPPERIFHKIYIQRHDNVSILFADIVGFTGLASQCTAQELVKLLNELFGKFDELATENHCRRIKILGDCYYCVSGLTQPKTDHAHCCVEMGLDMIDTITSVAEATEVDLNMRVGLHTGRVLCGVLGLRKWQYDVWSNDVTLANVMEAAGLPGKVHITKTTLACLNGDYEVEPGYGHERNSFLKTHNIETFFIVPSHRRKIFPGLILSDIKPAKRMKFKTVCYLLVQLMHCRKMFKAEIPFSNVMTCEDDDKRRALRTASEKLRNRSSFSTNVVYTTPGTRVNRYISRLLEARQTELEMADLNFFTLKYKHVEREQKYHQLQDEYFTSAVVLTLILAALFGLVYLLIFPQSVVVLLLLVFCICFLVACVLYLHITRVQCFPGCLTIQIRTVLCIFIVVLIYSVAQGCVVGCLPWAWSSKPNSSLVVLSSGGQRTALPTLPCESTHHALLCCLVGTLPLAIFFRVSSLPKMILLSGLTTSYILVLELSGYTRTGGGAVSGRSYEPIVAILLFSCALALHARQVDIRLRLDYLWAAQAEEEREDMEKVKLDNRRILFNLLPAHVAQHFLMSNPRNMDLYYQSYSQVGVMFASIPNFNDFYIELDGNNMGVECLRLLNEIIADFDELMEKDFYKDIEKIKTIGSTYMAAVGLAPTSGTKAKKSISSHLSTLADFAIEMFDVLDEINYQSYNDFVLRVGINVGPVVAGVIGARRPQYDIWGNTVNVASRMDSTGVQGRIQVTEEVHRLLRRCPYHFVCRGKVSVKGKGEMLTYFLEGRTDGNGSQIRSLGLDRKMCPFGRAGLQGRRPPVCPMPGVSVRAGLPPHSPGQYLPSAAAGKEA

SMILES: CCCCC[C@H](O)/C=C/[C@H]1[C@H](O)CC2O/C(=C\CCCC(=O)[O-])C(=O)[C@@H]21.[Na+] (stereo partly drawn)
- EC50 [1]: 402 nM
- Hemodynamic change [2]: -2.2%
- Hemodynamic change [3]: -1.6%
- Hemodynamic change [4]: -2%
- Hemodynamic change [5]: -13.3%
- Hemodynamic change [6]: 0%
- Activity [7]: 239%
- Hemodynamic change [8]: -40.7%
- Hemodynamic change [9]: -13.8%
- Hemodynamic change [10]: -6.1%
- Activity [11]: 825%
- Hemodynamic change [12]: -49%
- Hemodynamic change [13]: -28.8%
- Hemodynamic change [14]: -3.9%
- Hemodynamic change [15]: -22.3%
- Hemodynamic change [16]: -8.3%
- Hemodynamic change [17]: -13.3%
- Hemodynamic change [18]: -8.1%

SMILES: CCCCC[C@H](O)/C=C/[C@@H]1[C@H]2C/C(=C/CCCC(=O)[O-])O[C@H]2C[C@H]1O.[Na+] [EPOPROSTENOL SODIUM]
- EC50 [1]: 43 nM
- Hemodynamic change [19]: -13.6%
- Hemodynamic change [20]: -5.6%
- IC50 [21]: 1 ng/mL
- Activity [7]: 374%
- Hemodynamic change [22]: -2.8%
- Hemodynamic change [23]: 3.6%
- Activity [11]: 1740%
- Hemodynamic change [24]: -11.5%

SMILES: CCCCC[C@H](O)/C=C/[C@@H]1[C@H]2C(=O)/C(=C/CCCC(=O)[O-])O[C@H]2C[C@H]1O.[Na+]
- IC50 [21]: 15 ng/mL
